Data on twelve compounds can be found in ChEMBL document CHEMBL1795264, “Deglycobleomycin A6 analogues modified in the methylvalerate moiety” (Bioorg Med Chem, 2011).

The test system of experiment [1] is Nucleic Acid. Nature of the experiment: Induction of Escherichia coli supercoiled pBR322 DNA cleavage assessed as formation of linear form of DNA using bromophenol blue at 4 uM after 30 mins by agarose gel electrophoresis analysis in presence of equimolar Fe2+. In kind it is nucleic-acid assay.
Experiment [2] relates to Nucleic Acid. Put plainly: Induction of Escherichia coli supercoiled pBR322 DNA cleavage assessed as formation of nicked DNA using bromophenol blue at 1 to 4 uM after 30 mins by agarose gel electrophoresis analysis in presence of equimolar Fe2+. In kind it is nucleic-acid assay.
Experiment [3] relates to Nucleic Acid. Nature of the experiment: Induction of Escherichia coli [5'-32P]-end labeled 64-nucleotide hairpin DNA base pair of pBR322 DNA cleavage using bromophenol blue and xylene cyanol FF at 5 to 20 uM after 30 mins by phosphorimager analysis in presence of equimolar Fe2+. In kind it is nucleic-acid assay. A digest of the protocol: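 64-nt hairpin DNA, 5'-32P-labelled with T4 polynucleotide kinase and purified on 16% polyacrylamide gel, 30,000 cpm, exposed to Fe2+ plus deglycoBLM in 50 mM Tris–HCl pH 8.0 at room temperature for 30 min. Dried, heated 90 °C 10 min in formamide loading buffer, then run on denaturing 16% polyacrylamide/7 M urea gel at 1800 V for 2.5 h.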

Experiment [4] has as its system Nucleic Acid. Nature of the experiment: Induction of Escherichia coli [5'-32P]-end labeled 158-base pair of pBR322 DNA cleavage at G12 site using bromophenol blue and xylene cyanol FF at 1 to 10 uM after 30 mins by phosphorimager analysis in presence of equimolar Fe2+. In kind it is nucleic-acid assay. A digest of the protocol:
(§1)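 158-bp pBR322 restriction fragment (HindIII cut, dephosphorylated, 5'-32P-labelled with T4 polynucleotide kinase, EcoRV cut), 30,000 cpm, treated with Fe2+ plus deglycoBLM in 50 mM Tris–HCl pH 8.0 at room temperature for 30 min. Supernatant removed under vacuum, pellet heated 90 °C 10 min in formamide loading buffer and chilled on ice before denaturing gel analysis.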

Experiment [5] relates to Nucleic Acid. Nature of the experiment: Induction of Escherichia coli [5'-32P]-end labeled 158-base pair of pBR322 DNA cleavage at A15 site using bromophenol blue and xylene cyanol FF at 1 to 10 uM after 30 mins by phosphorimager analysis in presence of equimolar Fe2+. In kind it is nucleic-acid assay. In a few lines: as §1
Experiment [6] relates to Nucleic Acid. Put plainly: Induction of Escherichia coli [5'-32P]-end labeled 158-base pair of pBR322 DNA cleavage using bromophenol blue and xylene cyanol FF at 1 to 10 uM after 30 mins by phosphorimager analysis in presence of equimolar Fe2+.
For experiment [7], the system named is Nucleic Acid. Nature of the experiment: Induction of Escherichia coli [5'-32P]-end labeled 158-base pair of pBR322 DNA cleavage at 5'-GT27-3' site using bromophenol blue and xylene cyanol FF at 1 to 10 uM after 30 mins by phosphorimager analysis in presence of equimolar Fe2+. In kind it is nucleic-acid assay. In a few lines:
as §1

Experiment [8] has as its system Nucleic Acid. Put plainly: Induction of Escherichia coli [5'-32P]-end labeled 158-base pair of pBR322 DNA cleavage at 5'-CG35-3' site using bromophenol blue and xylene cyanol FF at 1 to 10 uM after 30 mins by phosphorimager analysis in presence of equimolar Fe2+. In kind it is nucleic-acid assay. In a few lines: as §1
The test system of experiment [9] is Nucleic Acid. Put plainly: Induction of Escherichia coli [5'-32P]-end labeled 158-base pair of pBR322 DNA cleavage at 5'-GT14-3' site using bromophenol blue and xylene cyanol FF at 1 to 10 uM after 30 mins by phosphorimager analysis in presence of equimolar Fe2+. In kind it is nucleic-acid assay. In a few lines:
as §1

Experiment [10] has as its system Nucleic Acid. Put plainly: Induction of Escherichia coli [5'-32P]-end labeled 158-base pair of pBR322 DNA cleavage at 5'-GT17-3' site using bromophenol blue and xylene cyanol FF at 1 to 10 uM after 30 mins by phosphorimager analysis in presence of equimolar Fe2+. In kind it is nucleic-acid assay. In a few lines:
as §1

Experiment [11] deals with Nucleic Acid. Nature of the experiment: Induction of Escherichia coli [5'-32P]-end labeled 158-base pair of pBR322 DNA cleavage at 5'-CG11-3' site using bromophenol blue and xylene cyanol FF at 1 to 10 uM after 30 mins by phosphorimager analysis in presence of equimolar Fe2+. In kind it is nucleic-acid assay. In a few lines:
as §1

Structures are written as SMILES. Active and inactive are the calls of the source. The rule behind the calls is not given here.

As for `Cc1c(N)nc([C@H](CC(N)=O)NC[C@H](N)C(N)=O)nc1C(=O)N[C@@H](Cc1c[nH]cn1)C(=O)N[C@H](Cc1ccccc1Br)[C@@H](O)[C@H](C)C(=O)N[C@H](C(=O)NCCc1nc(-c2nc(C(=O)NCCCNCCCCNCCCN)cs2)cs1)[C@@H](C)O`, the outcome in the experiment on Nucleic Acid [1], in the experiment with Nucleic Acid [2], in the experiment on Nucleic Acid [3] and with Nucleic Acid [6] was Active. Also, the outcome in the experiment with Nucleic Acid [4] and in the experiment on Nucleic Acid [5] was inactive.
As for `Cc1c(N)nc([C@H](CC(N)=O)NC[C@H](N)C(N)=O)nc1C(=O)N[C@@H](Cc1c[nH]cn1)C(=O)N[C@H](Cc1ccccc1)[C@@H](O)[C@H](C)C(=O)N[C@H](C(=O)NCCc1nc(-c2nc(C(=O)NCCCNCCCCNCCCN)cs2)cs1)[C@@H](C)O`, the result in the experiment with Nucleic Acid [1], in the experiment on Nucleic Acid [2], in the experiment on Nucleic Acid [3] and in the experiment with Nucleic Acid [6] was Active. Besides, the result in the experiment on Nucleic Acid [4] and in the experiment on Nucleic Acid [5] was inactive.
With `Cc1c(N)nc([C@H](CC(N)=O)NC[C@H](N)C(N)=O)nc1C(=O)N[C@@H](Cc1c[nH]cn1)C(=O)N[C@H](CC(C)C)[C@@H](O)[C@H](C)C(=O)N[C@H](C(=O)NCCc1nc(-c2nc(C(=O)NCCCNCCCCNCCCN)cs2)cs1)[C@@H](C)O`, the result in the experiment with Nucleic Acid [7], with Nucleic Acid [2], in the experiment on Nucleic Acid [8], in the experiment on Nucleic Acid [3], in the experiment on Nucleic Acid [9] and in the experiment with Nucleic Acid [10] was Active. The outcome in the experiment with Nucleic Acid [11] was Active.
Turning to `Cc1c(N)nc([C@H](CC(N)=O)NC[C@H](N)C(N)=O)nc1C(=O)N[C@@H](Cc1c[nH]cn1)C(=O)N[C@H](CC1CCCCC1)[C@@H](O)[C@H](C)C(=O)N[C@H](C(=O)NCCc1nc(-c2nc(C(=O)NCCCNCCCCNCCCN)cs2)cs1)[C@@H](C)O`, the result in the experiment on Nucleic Acid [1], in the experiment on Nucleic Acid [2], in the experiment on Nucleic Acid [3] and in the experiment with Nucleic Acid [6] was Active. Moreover, the result with Nucleic Acid [4] and with Nucleic Acid [5] was inactive.
In the case of `Cc1c(N)nc([C@H](CC(N)=O)NC[C@H](N)C(N)=O)nc1C(=O)N[C@@H](Cc1c[nH]cn1)C(=O)N[C@H](C)[C@@H](O)[C@H](C)C(=O)N[C@H](C(=O)NCCc1nc(-c2nc(C(=O)NCCCNCCCCN)cs2)cs1)[C@@H](C)O`, the outcome in the experiment on Nucleic Acid [2] and in the experiment with Nucleic Acid [3] was Active.
In the case of `CC[C@@H](C)C(NC(=O)[C@H](Cc1c[nH]cn1)NC(=O)c1nc([C@H](CC(N)=O)NC[C@H](N)C(N)=O)nc(N)c1C)[C@@H](O)[C@H](C)C(=O)N[C@H](C(=O)NCCc1nc(-c2nc(C(=O)NCCCNCCCCNCCCN)cs2)cs1)[C@@H](C)O` (single isomer, unassigned), the outcome in the experiment on Nucleic Acid [7], with Nucleic Acid [2], with Nucleic Acid [8], in the experiment with Nucleic Acid [3], in the experiment with Nucleic Acid [4] and in the experiment on Nucleic Acid [9] was Active. The outcome in the experiment with Nucleic Acid [10], with Nucleic Acid [11] and in the experiment on Nucleic Acid [5] was Active.
As to `Cc1c(N)nc([C@H](CC(N)=O)NC[C@H](N)C(N)=O)nc1C(=O)N[C@@H](Cc1c[nH]cn1)C(=O)N[C@@H]([C@@H](O)[C@H](C)C(=O)N[C@H](C(=O)NCCc1nc(-c2nc(C(=O)NCCCNCCCCNCCCN)cs2)cs1)[C@@H](C)O)C(C)(C)C`, the outcome in the experiment on Nucleic Acid [7], in the experiment with Nucleic Acid [2], in the experiment on Nucleic Acid [8], with Nucleic Acid [3], in the experiment with Nucleic Acid [9] and in the experiment with Nucleic Acid [10] was Active. For the same compound, the outcome in the experiment on Nucleic Acid [11] was Active.
As for `Cc1c(N)nc([C@H](CC(N)=O)NC[C@H](N)C(N)=O)nc1C(=O)N[C@@H](Cc1c[nH]cn1)C(=O)N[C@H](C)[C@@H](O)[C@H](CC(C)C)C(=O)N[C@H](C(=O)NCCc1nc(-c2nc(C(=O)NCCCNCCCCNCCCN)cs2)cs1)[C@@H](C)O`, the result in the experiment with Nucleic Acid [1], with Nucleic Acid [2], with Nucleic Acid [3] and in the experiment with Nucleic Acid [6] was Active. Moreover, the outcome with Nucleic Acid [4] and in the experiment with Nucleic Acid [5] was inactive.
For `Cc1c(N)nc([C@H](CC(N)=O)NC[C@H](N)C(N)=O)nc1C(=O)N[C@@H](Cc1c[nH]cn1)C(=O)N[C@H](CC(C)C)[C@@H](O)[C@H](CC(C)C)C(=O)N[C@H](C(=O)NCCc1nc(-c2nc(C(=O)NCCCNCCCCNCCCN)cs2)cs1)[C@@H](C)O`, the result in the experiment on Nucleic Acid [1], in the experiment on Nucleic Acid [2], with Nucleic Acid [3] and with Nucleic Acid [6] was Active. In addition, the result in the experiment on Nucleic Acid [4] and with Nucleic Acid [5] was inactive.
`CCCC[C@H](C(=O)N[C@H](C(=O)NCCc1nc(-c2nc(C(=O)NCCCNCCCCNCCCN)cs2)cs1)[C@@H](C)O)[C@H](O)[C@@H](C)NC(=O)[C@H](Cc1c[nH]cn1)NC(=O)c1nc([C@H](CC(N)=O)NC[C@H](N)C(N)=O)nc(N)c1C`: the outcome with Nucleic Acid [1], in the experiment with Nucleic Acid [2], in the experiment on Nucleic Acid [3] and with Nucleic Acid [6] was Active. Further, the result in the experiment with Nucleic Acid [4] and with Nucleic Acid [5] was inactive.
On to `Cc1c(N)nc([C@H](CC(N)=O)NC[C@H](N)C(N)=O)nc1C(=O)N[C@@H](Cc1c[nH]cn1)C(=O)N[C@H](C)[C@@H](O)[C@H](Cc1ccccc1)C(=O)N[C@H](C(=O)NCCc1nc(-c2nc(C(=O)NCCCNCCCCNCCCN)cs2)cs1)[C@@H](C)O`, for which the result in the experiment on Nucleic Acid [1], in the experiment with Nucleic Acid [2], in the experiment on Nucleic Acid [3] and with Nucleic Acid [6] was Active. Further, the outcome with Nucleic Acid [4] and in the experiment on Nucleic Acid [5] was inactive.
In the case of `Cc1ccccc1C[C@@H](NC(=O)[C@H](Cc1c[nH]cn1)NC(=O)c1nc([C@H](CC(N)=O)NC[C@H](N)C(N)=O)nc(N)c1C)[C@@H](O)[C@H](C)C(=O)N[C@H](C(=O)NCCc1nc(-c2nc(C(=O)NCCCNCCCCNCCCN)cs2)cs1)[C@@H](C)O`, the result in the experiment with Nucleic Acid [2], in the experiment on Nucleic Acid [3] and in the experiment with Nucleic Acid [6] was Active. For the same compound, the outcome with Nucleic Acid [4] and in the experiment with Nucleic Acid [5] was inactive.
